Test results reported in ChEMBL document CHEMBL4028898, “Structure-Activity Relationships of 6- and 8-Gingerol Analogs as Anti-Biofilm Agents” (J Med Chem, 2017).
Activity calls are given as the source filed them. The rule behind the calls is not given here.

How the values were obtained:
Pseudomonas aeruginosa [1] = experiment: Antagonist activity at Pseudomonas aeruginosa LasR expressed in Escherichia coli DH5alpha assessed as inhibition of protein interaction with OdDHL at 1 to 10 uM after 1.5 hrs by beta-galactosidase reporter gene assay
Summary of the method: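 E. coli DH5α reporter carrying pJN105L (LasR) and pSC11 (lasI::lacZ); overnight culture with 10 µg/mL gentamicin and 50 µg/mL ampicillin diluted 1:100 in LB, used at OD595 0.3. Incubated with compound, OdDHL and 0.4% arabinose at 37 °C for 1.5 hr. β-galactosidase read by luminescence; RLU ratio = luminescence/OD595 ×100.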

Pseudomonas aeruginosa [2] = experiment: Agonist activity at Pseudomonas aeruginosa LasR expressed in Escherichia coli DH5alpha at 10 uM after 1.5 hrs by beta-galactosidase reporter gene assay
Pseudomonas aeruginosa [3] = experiment: Inhibition of static biofilm formation of Pseudomonas aeruginosa PA14 assessed as level of biofilm formation at 10 uM after 24 hrs by crystal violet staining-based assay relative to control; format: functional; set-up: scale not given: the % may be the effect or the level left
Summary of the method: (§1)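 PA14 overnight culture (OD595 1.0) diluted 1:20 in AB medium, pH 7.5, with compound (0–100 µM), in borosilicate bottles, static at 37 °C for 24 hr.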

Pseudomonas aeruginosa [4] = experiment: Inhibition of dynamic biofilm formation of Pseudomonas aeruginosa PA14 assessed as biofilm volume up to 10 uM after 48 hrs by Ruby/ConA staining-based assay (reference value: 23.1 +/- 1.8 um'3/um'2); format: functional
Summary of the method: (§2)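 Glass slides seeded 24 h at 37 °C, static, with PA14 (OD595 1.0) in AB medium, then placed in a drip-flow reactor fed with AB medium plus compound (0–10 µM) at 0.3 mL/min, 37 °C, 48 hr. PBS-washed biofilm stained 15 min with FITC-ConA (carbohydrate) and SYPRO Ruby (protein); CLSM at 20×; volume (µm³/µm²) and average thickness quantified by Comstat2.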

Pseudomonas aeruginosa [5] = experiment: Inhibition of dynamic biofilm formation of Pseudomonas aeruginosa PA14 assessed as biofilm thickness up to 10 uM after 48 hrs by Ruby/ConA staining-based assay (reference value: 34.5 +/- 1.3 um); format: functional; summary of the method: as §2
Pseudomonas aeruginosa [6] = experiment: Inhibition of dynamic biofilm formation of Pseudomonas aeruginosa PA14 at 10 uM after 48 hrs by Ruby/ConA staining-based confocal laser scanning microscopic method; format: functional; summary of the method: as §2
Pseudomonas aeruginosa [7] = experiment: Growth inhibition of Pseudomonas aeruginosa PA14 at 100 uM after 24 hrs
Summary of the method: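 P. aeruginosa PA14 overnight culture (OD595 1.0), 5% dilution with compound (0–100 µM), grown in 96-well plates at 37 °C for 24 h; growth read as OD595.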

Pseudomonas aeruginosa [8] = experiment: Inhibition of static biofilm formation of Pseudomonas aeruginosa PA14 at 10 uM after 24 hrs by crystal violet staining-based assay; format: functional; summary of the method: as §1
Pseudomonas aeruginosa [9] = experiment: Inhibition of static biofilm formation of Pseudomonas aeruginosa PA14 at 100 uM after 24 hrs by crystal violet staining-based assay; format: functional; summary of the method: as §1
Pseudomonas aeruginosa [10] = experiment: Reversible binding affinity to Pseudomonas aeruginosa LasR expressed in Escherichia coli DH5alpha at 1 uM after 1.5 hrs in presence of OdDHL by beta-galactosidase reporter gene assay
Summary of the method: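 LasR reporter in E. coli DH5α (pJN105L + pSC11) with 0.4% arabinose, 37 °C, 1.5 hr. Compound at 1 µM tested against OdDHL at 0, 0.1, 1, 10 and 100 µM, compared with no-compound control. β-galactosidase luminescence divided by OD595.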

Pseudomonas aeruginosa [11] = experiment: Inhibition of dynamic biofilm formation of Pseudomonas aeruginosa PA14 assessed as volume of carbohydrates in biofilm up to 10 uM after 48 hrs by Ruby/ConA staining-based assay relative to control; format: functional; set-up: scale not given: the % may be the effect or the level left; summary of the method: as §2
Pseudomonas aeruginosa [12] = experiment: Inhibition of dynamic biofilm formation of Pseudomonas aeruginosa PA14 assessed as volume of proteins in biofilm up to 10 uM after 48 hrs by Ruby/ConA staining-based assay relative to control; format: functional; set-up: scale not given: the % may be the effect or the level left; summary of the method: as §2

CCCC(O)CC(=O)CCc1ccc(O)c(OC)c1 (stereo not drawn)
inhibition (Pseudomonas aeruginosa [1]): Active
Activity (Pseudomonas aeruginosa [2]): inactive

CCCCCCC[C@H](O)CC(=O)CCc1ccc(O)c(OC)c1
inhibition (Pseudomonas aeruginosa [1]): Active
Activity (Pseudomonas aeruginosa [3]): 100%
Activity (Pseudomonas aeruginosa [4]): 17 um3/um2
Activity (Pseudomonas aeruginosa [5]): 17 um
inhibition (Pseudomonas aeruginosa [6]): Active

CCCCCCCC(O)CC(=O)CCc1ccc(O)c(OCC)c1 (stereo not drawn)
inhibition (Pseudomonas aeruginosa [1]): Active

CCCCCCCC(O)CC(=O)CCc1ccc(OC)c(OC)c1 (stereo not drawn)
inhibition (Pseudomonas aeruginosa [1]): Active

CCCCCCC[C@@H](O)CC(=O)CCc1ccc(O)c(OC)c1
inhibition (Pseudomonas aeruginosa [1]): Active
growth inhibition (GI) (Pseudomonas aeruginosa [7]): Non-Toxic
Activity (Pseudomonas aeruginosa [3]): 72%
Activity (Pseudomonas aeruginosa [4]): 9.7 um3/um2
Activity (Pseudomonas aeruginosa [5]): 13.9 um
inhibition (Pseudomonas aeruginosa [6]): Active

CCCCC[C@H](O)CC(=O)CCc1ccc(O)c(OC)c1
inhibition (Pseudomonas aeruginosa [8]): Active
inhibition (Pseudomonas aeruginosa [1]): Active

CCCCCCCCCC(=O)CCc1ccc(O)c(OC)c1
inhibition (Pseudomonas aeruginosa [8]): Active
inhibition (Pseudomonas aeruginosa [1]): Active

CCCCCCCCCC(O)CC(=O)CCc1ccc(O)c(OC)c1 (stereo not drawn)
inhibition (Pseudomonas aeruginosa [1]): Active
inhibition (Pseudomonas aeruginosa [9]): Active
growth inhibition (GI) (Pseudomonas aeruginosa [7]): Toxic
Activity (Pseudomonas aeruginosa [2]): inactive

CCCCCCCC(O)CC(=O)CCc1cccc(OC)c1 (stereo not drawn)
inhibition (Pseudomonas aeruginosa [1]): Active

CCCCCCCC(O)CC(=O)CCc1ccccc1 (stereo not drawn)
inhibition (Pseudomonas aeruginosa [1]): Active

CCCCCCCC(O)CC(=O)/C=C/c1ccc(O)c(OC)c1 (stereo not drawn)
inhibition (Pseudomonas aeruginosa [1]): Active

CCCCCCCC(=O)CCc1ccc(O)c(OC)c1
inhibition (Pseudomonas aeruginosa [8]): Active
inhibition (Pseudomonas aeruginosa [1]): Active

CCCCCC(O)CC(=O)CCc1ccccc1 (stereo not drawn)
inhibition (Pseudomonas aeruginosa [1]): Active

CCCCCCC(O)CC(=O)CCc1ccc(O)c(OC)c1 (stereo not drawn)
inhibition (Pseudomonas aeruginosa [1]): Active
Activity (Pseudomonas aeruginosa [2]): inactive

CCCCCC(O)CC(=O)/C=C/c1ccc(O)c(OC)c1 (stereo not drawn)
inhibition (Pseudomonas aeruginosa [1]): Active

CCCCCC(O)CC(=O)CCc1ccc(O)cc1 (stereo not drawn)
inhibition (Pseudomonas aeruginosa [8]): Active
inhibition (Pseudomonas aeruginosa [1]): Active

CCCCCC(O)CC(=O)CCc1ccc(F)c(OC)c1 (stereo not drawn)
inhibition (Pseudomonas aeruginosa [8]): Active
inhibition (Pseudomonas aeruginosa [1]): Active

CCCCCC(O)CC(=O)CCc1ccc(O)c(OC)c1 (stereo not drawn)
inhibition (Pseudomonas aeruginosa [1]): Active
Activity (Pseudomonas aeruginosa [2]): inactive

CCCCCCCC(=O)/C=C/c1ccc(O)c(OC)c1
inhibition (Pseudomonas aeruginosa [8]): Active
inhibition (Pseudomonas aeruginosa [1]): Active

CCCCC(O)CC(=O)CCc1ccc(O)c(OC)c1 (stereo not drawn)
inhibition (Pseudomonas aeruginosa [1]): Active
Activity (Pseudomonas aeruginosa [2]): inactive

CCCCCCCCCC(=O)/C=C/c1ccc(O)c(OC)c1
inhibition (Pseudomonas aeruginosa [8]): Active
inhibition (Pseudomonas aeruginosa [1]): Active

CCCCCCCCC(O)CC(=O)CCc1ccc(O)c(OC)c1 (stereo not drawn)
inhibition (Pseudomonas aeruginosa [1]): Active
inhibition (Pseudomonas aeruginosa [9]): Active
growth inhibition (GI) (Pseudomonas aeruginosa [7]): Toxic
Activity (Pseudomonas aeruginosa [2]): inactive

CCCCCCCC(O)CC(=O)CCc1ccc(F)cc1 (stereo not drawn)
inhibition (Pseudomonas aeruginosa [8]): Active
inhibition (Pseudomonas aeruginosa [1]): Active

CCCCCCCC(O)CC(=O)CCc1ccc(F)c(OC)c1 (stereo not drawn)
inhibition (Pseudomonas aeruginosa [8]): Active
inhibition (Pseudomonas aeruginosa [1]): Active

CCCCCCCC(O)CC(=O)CCc1ccc(O)c(OC)c1 (stereo not drawn)
inhibition (Pseudomonas aeruginosa [1]): Active
Activity (Pseudomonas aeruginosa [2]): inactive

CCCCCCC[C@@H](O)CC(=O)/C=C/c1ccc(O)c(OC)c1
inhibition (Pseudomonas aeruginosa [8]): Active
inhibition (Pseudomonas aeruginosa [1]): Active
growth inhibition (GI) (Pseudomonas aeruginosa [7]): Non-Toxic
Activity (Pseudomonas aeruginosa [10]): Active
Activity (Pseudomonas aeruginosa [4]): 7.4 um3/um2
Activity (Pseudomonas aeruginosa [5]): 10.3 um
Activity (Pseudomonas aeruginosa [11]): 47 - 74%
Activity (Pseudomonas aeruginosa [12]): 23 - 56%
inhibition (Pseudomonas aeruginosa [6]): Active

CCCCCCCC(O)CC(=O)CCc1ccc(O)cc1 (stereo not drawn)
inhibition (Pseudomonas aeruginosa [8]): Active
inhibition (Pseudomonas aeruginosa [1]): Active

CCCCCC(O)CC(=O)CCc1ccc(F)cc1 (stereo not drawn)
inhibition (Pseudomonas aeruginosa [8]): Active
inhibition (Pseudomonas aeruginosa [1]): Active

CCCCCC(O)CC(=O)CCc1cccc(OC)c1 (stereo not drawn)
inhibition (Pseudomonas aeruginosa [1]): Active
